Reference: ChEMBL document CHEMBL1157649, “Cytotoxic 2-benzylidene-6-(nitrobenzylidene)cyclohexanones which display substantially greater toxicity for neoplasms than non-malignant cells” (Bioorg Med Chem, 2010)

Experiments:
[1] = Cytotoxicity against human HGF cells after 24 hrs; assay type: cell-based; details: for CC50 at 24 h: HGF cells; for CC50: hgf, 24 h
Outline: (§1)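 Cells (HGF gingival fibroblasts, HPC pulp cells, HPLF periodontal ligament fibroblasts, HSC-2 and HSC-4 squamous carcinoma, HL-60 promyelocytic leukemia) were exposed to graded concentrations for 24 h, up to a maximum of 400 μM. CC50 is the concentration reducing viable cell number by 50%, taken from dose–response curves. Values are from duplicate determinations differing by less than 5%.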

[2] = Cytotoxicity against human HPC cells after 24 hrs; assay type: cell-based; details: for CC50 at 24 h: HPC cells; for CC50: hpc, 24 h; outline: as §1
[3] = Cytotoxicity against human HPLF cells after 24 hrs; assay type: cell-based; details: for CC50 at 24 h: HPLF cells; for CC50: hplf, 24 h; outline: as §1
HSC-2 [4] = experiment: Cytotoxicity against human HSC2 cells after 24 hrs; assay type: functional; details: HSC-2, 24 h; outline: as §1
HSC-2 [5] = experiment: Selectivity index, ratio of CC50 for human normal cells to CC50 for human HSC2 cells; assay type: functional
Outline: (§2)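 The index is the average CC50 toward the three normal cell types (HGF, HPC, HPLF) divided by the CC50 toward the indicated malignant line.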

HSC-4 [6] = experiment: Cytotoxicity against human HSC4 cells after 24 hrs; assay type: functional; details: HSC-4, 24 h; outline: as §1
HSC-4 [7] = experiment: Selectivity index, ratio of CC50 for human normal cells to CC50 for human HSC4 cells; assay type: functional; outline: as §2
HL-60 [8] = experiment: Cytotoxicity against human HL60 cells after 24 hrs; assay type: functional; details: HL-60, 24 h; outline: as §1
HL-60 [9] = experiment: Selectivity index, ratio of CC50 for human normal cells to CC50 for human HL60 cells; assay type: functional; outline: as §2
[10] = Partition coefficient, log P of the compound; assay type: physicochemical; details: octanol/water
Mus musculus [11] = experiment: Toxicity in mouse assessed as induction of mortality at 30 to 300 mg/kg, ip; assay type: organism-based; parameters: dose 30-300 mg/kg, route intraperitoneal; details: in vivo
Mus musculus [12] = experiment: Neurotoxicity in mouse assessed at 30 to 300 mg/kg, ip after 0.5 hrs; assay type: toxicity, organism-based; parameters: dose 30-300 mg/kg, route intraperitoneal; details: in vivo
Outline: (§3)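 Mice received 30, 100 or 300 mg/kg intraperitoneally and were examined at 0.5 and 4 h for mortality and neurological deficit, following NINDS screening protocols. Results were recorded as the number of mice showing a deficit over the number treated per dose.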

Mus musculus [13] = experiment: Neurotoxicity in mouse assessed at 30 to 300 mg/kg, ip after 4 hrs; assay type: toxicity, organism-based; parameters: dose 30-300 mg/kg, route intraperitoneal; details: in vivo; outline: as §3

Structure (SMILES)	CC50 at 24 h [1] [µM]	CC50 at 24 h [2] [µM]	CC50 at 24 h [3] [µM]	CC50 (HSC-2 [4]) [µM]	Selectivity Index (HSC-2 [5])	CC50 (HSC-4 [6]) [µM]	Selectivity Index (HSC-4 [7])	CC50 (HL-60 [8]) [µM]	Selectivity Index (HL-60 [9])	logP [10]	Activity (Mus musculus [11])	Activity (Mus musculus [12])	Activity (Mus musculus [13])	CC50 [1] [µM]	CC50 [2] [µM]	CC50 [3] [µM]
COc1cc(/C=C2\CCC/C(=C\c3ccc([N+](=O)[O-])cc3)C2=O)cc(OC)c1OC	336	347	378	0.76	466	1.5	236	1.1	322	4.56	Non-toxic					
O=C1/C(=C/c2ccc(Cl)cc2)CCC/C1=C\c1ccc([N+](=O)[O-])cc1	191	345	332	1.5	193	2.7	107	4.1	71	5.6	Non-toxic	Non-toxic	Non-toxic			
COc1cc(OC)c(OC)cc1/C=C1\CCC/C(=C\c2ccc([N+](=O)[O-])cc2)C1=O				67	>6	250	>1.6	400	1		Non-toxic			> 400	> 400	> 400
Cc1ccc(/C=C2\CCC/C(=C\c3cccc([N+](=O)[O-])c3)C2=O)cc1				17	>20	45	>7.4	38	>8.7	5.35	Non-toxic	Non-toxic	Non-toxic	> 400	192	> 400
O=C1/C(=C/c2ccc(Cl)cc2)CCC/C1=C\c1cccc([N+](=O)[O-])c1				2.2	15	2.3	14	3.2	10	5.58				39	18	38
O=C1/C(=C/c2ccccc2)CCC/C1=C\c1ccc([N+](=O)[O-])cc1				4.9	53	9.2	28	20	13	4.93	Non-toxic	Non-toxic	Non-toxic	371	123	282
O=C1/C(=C/c2ccccc2)CCC/C1=C\c1cccc([N+](=O)[O-])c1				3.7	5.1	2.4	7.9	3	6.3	4.9	Non-toxic			25	14	18
Cc1ccc(/C=C2\CCC/C(=C\c3ccccc3[N+](=O)[O-])C2=O)cc1				11	>36	40	>10	11	>36	5.15				> 400	> 400	> 400
COc1ccc(/C=C2\CCC/C(=C\c3cccc([N+](=O)[O-])c3)C2=O)cc1				4.8	>55	11	>24	7.2	>36	4.96	Non-toxic			> 400	33	354
COc1cc(/C=C2\CCC/C(=C\c3cccc([N+](=O)[O-])c3)C2=O)cc(OC)c1OC				73	>5.2	92	>4.1	59	>6.4	4.53	Non-toxic	Non-toxic	Non-toxic	336	> 400	> 400
O=C1CCCC/C1=C\c1ccccc1[N+](=O)[O-]				28	5.2	29	5	27	5.4		Non-toxic			218	117	103
O=C1/C(=C/c2ccc(F)cc2)CCC/C1=C\c1ccccc1[N+](=O)[O-]				2.7		2.2		3			Non-toxic	Non-toxic	Non-toxic	82	11	67
